Assay results gathered from unrelated publications.
Lines come from different studies, so protocols differ.
Target: Ephrin type-A receptor 3 (EPHA3, Homo sapiens, UniProt P29320)
One construct used (P29320 21-983): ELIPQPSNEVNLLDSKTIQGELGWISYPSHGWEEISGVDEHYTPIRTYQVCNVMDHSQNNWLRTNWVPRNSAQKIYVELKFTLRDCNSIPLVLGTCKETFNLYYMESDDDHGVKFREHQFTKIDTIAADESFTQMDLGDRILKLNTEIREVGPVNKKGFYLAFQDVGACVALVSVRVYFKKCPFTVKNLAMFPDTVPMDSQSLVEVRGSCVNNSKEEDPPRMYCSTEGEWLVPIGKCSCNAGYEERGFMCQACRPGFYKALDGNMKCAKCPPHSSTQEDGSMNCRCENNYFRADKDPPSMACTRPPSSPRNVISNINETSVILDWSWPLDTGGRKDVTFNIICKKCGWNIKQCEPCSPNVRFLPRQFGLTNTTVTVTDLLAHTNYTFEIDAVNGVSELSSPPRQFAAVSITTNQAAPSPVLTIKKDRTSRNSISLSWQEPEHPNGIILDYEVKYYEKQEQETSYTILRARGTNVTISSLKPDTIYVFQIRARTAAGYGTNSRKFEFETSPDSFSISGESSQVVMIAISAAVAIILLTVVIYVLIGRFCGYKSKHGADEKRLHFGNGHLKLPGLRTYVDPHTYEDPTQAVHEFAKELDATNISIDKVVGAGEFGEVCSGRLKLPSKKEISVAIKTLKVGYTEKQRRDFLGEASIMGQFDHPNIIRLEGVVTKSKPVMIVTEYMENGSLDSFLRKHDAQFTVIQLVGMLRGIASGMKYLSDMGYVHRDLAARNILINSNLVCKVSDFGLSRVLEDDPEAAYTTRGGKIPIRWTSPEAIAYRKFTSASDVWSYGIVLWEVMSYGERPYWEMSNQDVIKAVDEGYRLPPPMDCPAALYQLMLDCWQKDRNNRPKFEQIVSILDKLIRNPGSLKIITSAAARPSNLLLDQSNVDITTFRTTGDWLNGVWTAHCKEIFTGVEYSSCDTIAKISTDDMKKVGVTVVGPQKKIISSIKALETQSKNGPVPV

Compound | test | conditions | measurement | value
O=c1[nH]c2ccccc2n1C1CCN(Cc2ccc(-c3[nH]c4cc5ncnc5cc4nc3-c3ccccc3)cc2)CC1 | cell-free assay | 0.5 µM | remaining signal | 71.9%
Cn1cc(-c2cc(F)cc(N3CCn4c(cc5c4CCCC5)C3=O)c2CO)cc(Nc2ccc(N3CCN(C4COC4)CC3)cn2)c1=O | enzyme activity, inhibitor | 0.1 µM | inhibition | 10%
COc1cc(Nc2ncc(F)c(Nc3ccc4c(n3)NC(=O)C(C)(C)O4)n2)cc(OC)c1OC | binding, competition with immobilised ligand | 10 µM | inhibition | 90%
Cc1nn(C)cc1-c1nc2c(N3CCN(Cc4ccc(Cl)cc4)CC3)c(Cl)cnc2[nH]1 | binding, competition with immobilised ligand | 1 µM | remaining binding | 100%
Cn1cncc1[C@](O)(COc1ccc(C#N)cc1-c1ccc(OC(F)(F)F)cc1)c1ccc(C#N)cc1 | cell-free assay, competition with immobilised ligand | 1 µM | remaining binding | 90%
Cn1cc(-c2cccc(N3CCc4c(sc5c4CC(C)(C)C5)C3=O)c2CO)cc(Nc2ccncn2)c1=O | enzyme activity, inhibitor | 1 µM | inhibition | -7%
COc1ncccc1-c1cnn2ccc(N3CCN(C(=O)OC(C)C)CC3)nc12 | binding, competition with immobilised ligand | 1 µM | remaining binding | 83%
Nc1ncc(-c2nc(N3CCOCC3)nc(N3CCOCC3)n2)c(C(F)F)n1 | cell-free assay, competition with immobilised ligand | 10 µM | remaining binding | 69%
N#CC1(c2ccccn2)CCN(Cc2cc(C(=O)O)c(=O)n3ccccc23)CC1 | cell-free assay, competition with immobilised ligand | 1 µM | remaining binding | 75%
CC(C)(C)c1cc(C=C(C#N)C#N)cc(Br)c1O | enzyme activity, inhibitor | 0.5 µM | remaining activity | 102%
